One data set has as its system HepG2. The experiment in a line: Cytotoxicity against human HepG2 cells harboring A16-CD81EGFP assessed as cell viability after 48 hrs by bioluminescence assay. Type of data set: cell-based. Conditions: HepG2, 48 h. The method, boiled down: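 HepG2-A16-CD81EGFP cells, 3 × 10^3 per well, seeded 24 h ahead in DMEM with 5% FBS. Viability read by bioluminescence after 48 h and fitted by four-parameter regression; puromycin control.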

Data set [1] has as its system Plasmodium falciparum. The data set can be described thus: Antimalarial activity against asexual blood stage Plasmodium falciparum Dd2 infected in human erythrocytes after 72 hrs by SYBR green 1 dye based fluorescence assay. Conditions: Dd2, 72 h. Type of data set: functional, cell-based.
Data set [2] has as its system Plasmodium falciparum. The experiment in a line: Inhibition of schizont stage Plasmodium falciparum 20S proteasome beta5 subunit using suc-LLVY-AMC as substrate at 50 nM after 60 to 120 mins by fluorescence assay relative to control. The method, boiled down:
(§1)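 Pf20S enriched from asynchronous parasite lysate by two-step chromatography; human constitutive 20S from a commercial source. Enzymes at 0.29 nM with 25 μM Suc-LLE-AMC, Suc-LRR-AMC or Suc-LLVY-AMC in 20 mM Tris pH 7.5, 0.02% SDS. Inhibitor and substrate added together; AMC release rate (Ex 340/Em 465) taken from 60–120 min against DMSO.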

The subject of data set [3] is Plasmodium falciparum. The data set can be described thus: Inhibition of early trophozoite stage Plasmodium falciparum 20S proteasome beta5 subunit using suc-LLVY-AMC as substrate at 95 nM after 4 hrs by fluorescence assay relative to control. An outline of the steps:
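Sorbitol-synchronized early trophozoites at 5% parasitemia exposed to 95 nM inhibitor for 4 h, then washed and lysed. 15 μg total protein assayed with 25 μM Suc-LLVY-AMC in Tris pH 7.5/0.02% SDS buffer; AMC release compared against DMSO-treated cells.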

The target in data set [4] is T1, 20S proteasome beta5 subunit (Proteasome Macropain subunit MB1) (Homo sapiens, UniProt P28074).
T1 sequence (P28074 whole entry): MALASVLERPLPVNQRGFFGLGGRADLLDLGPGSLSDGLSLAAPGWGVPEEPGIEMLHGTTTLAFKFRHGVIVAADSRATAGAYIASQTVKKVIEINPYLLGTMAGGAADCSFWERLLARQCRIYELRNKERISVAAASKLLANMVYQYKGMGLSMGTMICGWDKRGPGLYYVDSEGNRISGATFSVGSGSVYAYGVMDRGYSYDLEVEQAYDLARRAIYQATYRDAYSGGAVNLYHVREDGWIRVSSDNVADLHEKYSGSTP
The data set can be described thus: Inhibition of human 20S proteasome beta5 subunit using suc-LLVY-AMC as substrate at 150 nM after 60 to 120 mins by fluorescence assay relative to control. Conditions: probe suc-LLVY-AMC. The method, boiled down: as §1

Data set [5] deals with Plasmodium falciparum. The data set can be described thus: Inhibition of schizont stage Plasmodium falciparum 20S proteasome beta1 subunit using z-LLE-AMC as substrate at 150 nM after 60 to 120 mins by fluorescence assay relative to control.
Data set [6] concerns Plasmodium falciparum. The experiment in a line: Inhibition of schizont stage Plasmodium falciparum 20S proteasome beta2 subunit using z-LRR-AMC as substrate at 150 nM after 60 to 120 mins by fluorescence assay relative to control.
The subject of data set [7] is Plasmodium falciparum. The data set can be described thus: Inhibition of schizont stage Plasmodium falciparum 20S proteasome beta5 using suc-LLVY-AMC as substrate at 150 nM after 60 to 120 mins by fluorescence assay relative to control.
Data set [8] deals with T2, constitutive 20S proteasome beta5 subunit (Proteasome Macropain subunit MB1) (Homo sapiens, UniProt P28074).
T2 sequence (P28074 whole entry): T1 sequence (P28074 whole entry)
The data set can be described thus: Inhibition of human constitutive 20S proteasome beta5 subunit using suc-LLVY-AMC as substrate at 50 nM after 60 to 120 mins by fluorescence assay relative to control. Particulars: probe suc-LLVY-AMC. The method, boiled down:
as §1

Data set [9] has as its target T3, Proteasome Macropain subunit MB1 (Homo sapiens, UniProt P28074).
T3 sequence (P28074 whole entry): T1 sequence (P28074 whole entry)
The data set can be described thus: Irreversible inhibition of human 20S proteasome beta5 subunit using suc-LLVY-AMC as substrate after 4 hrs at 30 mins time interval by fluorescence assay.

Data set [10] relates to Plasmodium falciparum. The data set can be described thus: Growth inhibition of Plasmodium falciparum Dd2 infected in human erythrocytes at 0.5 to 1 nM after 72 hrs by SYBR green 1 dye based fluorescence assay relative to control. The data set is classed as cell-based. Particulars: Dd2, 72 h, read-out: GI.
In data set [11] the test system is Plasmodium falciparum. The data set can be described thus: Antimalarial activity against stage V gametocytes of Plasmodium falciparum NF54 infected in human erythrocytes after 72 hrs by mitotracker red based […] assay. Particulars: NF54, 72 h. Type of data set: functional, cell-based.
Data set [12] concerns Plasmodium falciparum. The experiment in a line: Inhibition of schizont stage Plasmodium falciparum 20S proteasome beta1 subunit using z-LLE-AMC as substrate at 450 nM after 60 to 120 mins by fluorescence assay relative to control.
Data set [13] deals with Plasmodium falciparum. The data set can be described thus: Inhibition of schizont stage Plasmodium falciparum 20S proteasome beta2 subunit using z-LRR-AMC as substrate at 450 nM after 60 to 120 mins by fluorescence assay relative to control.
The subject of data set [14] is Plasmodium falciparum. The experiment in a line: Inhibition of schizont stage Plasmodium falciparum 20S proteasome using suc-LLVY-AMC as substrate at 450 nM after 60 to 120 mins relative to control.

SMILES strings stand for the structures.

For `CCCCCC(=O)N[C@@H](Cc1c[nH]c2ccccc12)C(=O)N[C@@H](Cc1c[nH]c2ccccc12)C(=O)N[C@@H](CC(C)C)C(=O)[C@@]1(C)CO1`, the IC50 in the data set with HepG2 turned out to be 0.0117 µM; in the data set with Plasmodium falciparum [1] it was 0.0037 µM.
Consider `CCCCCC(=O)N[C@@H](Cc1ccc(N)cc1)C(=O)N[C@@H](CCCC)C(=O)N[C@@H](Cc1ccccc1)C(=O)[C@@]1(C)CO1`, for which the IC50 with HepG2 came out at 3.41 µM; with Plasmodium falciparum [1] it was 0.0818 µM. Besides, the inhibition with Plasmodium falciparum [2] lay within 10 to 47%; in the data set with Plasmodium falciparum [3], 40 to 60%.
For the compound `CCCCCC(=O)NC(Cc1ccc(NC(=O)OC(C)(C)C)cc1)C(=O)N[C@@H](Cc1ccc(NC(=O)OC(C)(C)C)cc1)C(=O)N[C@@H](CC(C)C)C(=O)[C@@]1(C)CO1` (single isomer, unassigned), the IC50 with HepG2 was 0.118 µM; with Plasmodium falciparum [1], 0.0135 µM.
For `CCCCCC(=O)N[C@H](Cc1ccc(N)cc1)C(=O)N[C@@H](Cc1ccc(N)cc1)C(=O)N[C@@H](CC(C)C)C(=O)[C@@]1(C)CO1`, in that order: 0.00091 µM and 0.0596 µM.
Turning to `CCCCCC(=O)N[C@H](Cc1ccncc1)C(=O)N[C@@H](CCCC)C(=O)N[C@@H](CC(C)C)C(=O)[C@@]1(C)CO1`, the IC50 in the data set with HepG2 is less than 0.000283 µM; with Plasmodium falciparum [1], 0.0218 µM.
As for `CCCCCC(=O)N[C@@H](Cc1ccc(NC(=O)OC(C)(C)C)cc1)C(=O)N[C@@H](CCCC)C(=O)N[C@@H](Cc1ccccc1)C(=O)[C@@]1(C)CO1`, the IC50 with HepG2 worked out at 0.478 µM; in the data set with Plasmodium falciparum [1], 0.00545 µM. In addition, the inhibition in the data set with Plasmodium falciparum [2] was in the range of 10 to 47%; with Plasmodium falciparum [3], 40 to 60%.
Compound `CCCCCC(=O)N[C@H](C(=O)N[C@@H](CCS(C)(=O)=O)C(=O)N[C@@H](CC(C)C)C(=O)[C@@]1(C)CO1)C(C)C` came in with an inhibition at 0.15 µM in [4] of 98%. Besides, the inhibition in the data set on Plasmodium falciparum [5] is 16%; with Plasmodium falciparum [6], 29%; in the data set with Plasmodium falciparum [7] it was 45%; in the data set on Plasmodium falciparum [2], 10 to 47%; with Plasmodium falciparum [3] it was 40 to 60%. Also, in data set [8], the inhibition at 0.05 µM came to 97%. The same compound gave a Ki in data set [9] of 0.375 µM. Also, in the data set with Plasmodium falciparum [10], the inhibition at up to 0.001 µM was less than 10%.
Take `CCCCCC(=O)N[C@@H](Cc1ccccc1)C(=O)N[C@@H](CCCC)C(=O)N[C@@H](Cc1ccccc1)C(=O)[C@@]1(C)CO1`: the IC50 is 0.0308 µM in the data set on HepG2 and 0.0067 µM in the data set with Plasmodium falciparum [1].
`CCCCCC(=O)N[C@@H](Cc1c[nH]c2ccccc12)C(=O)N[C@@H](CCCC)C(=O)N[C@@H](CC(C)C)C(=O)[C@@]1(C)CO1` showed an IC50 with Plasmodium falciparum [1] of 0.00311 µM.
As for `CCCCCC(=O)N[C@@H](Cc1c[nH]c2ccccc12)C(=O)N[C@@H](CCCC)C(=O)N[C@@H](Cc1ccccc1)C(=O)[C@@]1(C)CO1`, the IC50 with HepG2 worked out at 0.00641 µM; with Plasmodium falciparum [1] it was 0.00977 µM.
With `CCCCCC(=O)N[C@H](Cc1c[nH]c2ccccc12)C(=O)N[C@@H](CCCC)C(=O)N[C@@H](CC(C)C)C(=O)[C@@]1(C)CO1`, the IC50 in the data set with HepG2 stood at 0.915 µM; with Plasmodium falciparum [1], 0.00292 µM. The compound further showed an inhibition at 0.05 µM in data set [8] not above 10%. Further, the inhibition in the data set with Plasmodium falciparum [2] lay within 10 to 47%; in the data set on Plasmodium falciparum [3] it was 40 to 60%.
As for `CCCCCC(=O)N[C@H](Cc1ccc(N)cc1)C(=O)N[C@@H](Cc1ccc(N)cc1)C(=O)N[C@@H](Cc1ccccc1)C(=O)[C@@]1(C)CO1`, the IC50 with HepG2 is 0.952 µM; in the data set with Plasmodium falciparum [1] it was 0.0682 µM.
The corresponding values for `CCCCCC(=O)NC(Cc1ccc(NC(=O)OC(C)(C)C)cc1)C(=O)N[C@@H](Cc1ccc(NC(=O)OC(C)(C)C)cc1)C(=O)N[C@@H](Cc1ccccc1)C(=O)[C@@]1(C)CO1` (single isomer, unassigned) are 0.0457 µM and 0.0122 µM.
As for `CCCCCC(=O)N[C@@H](C(=O)N[C@@H](CCCC)C(=O)N[C@@H](CC(C)C)C(=O)[C@@]1(C)CO1)C(C)C`, the values for the IC50 with Plasmodium falciparum [11], in the data set on HepG2 and in the data set with Plasmodium falciparum [1] were 0.13 µM, 1.24 µM and 0.00327 µM, respectively. In [8], this compound showed an inhibition at 0.05 µM not above 10%. Moreover, the inhibition in the data set on Plasmodium falciparum [2] is 10 to 47%; with Plasmodium falciparum [12], 6%; in the data set with Plasmodium falciparum [13], 9%; with Plasmodium falciparum [14], 45%; in the data set on Plasmodium falciparum [3] it was 40 to 60%. For the same compound, the Ki in data set [9] is 39.2 µM. Moreover, the inhibition at up to 0.001 µM in the data set with Plasmodium falciparum [10] was less than 10%.
For `CCCCCC(=O)N[C@@H](Cc1ccncc1)C(=O)N[C@@H](CCCC)C(=O)N[C@@H](Cc1ccccc1)C(=O)[C@@]1(C)CO1`, the concentration for half-maximal inhibition (IC50) was less than 0.000283 µM in the data set with HepG2 and 0.00387 µM in the data set with Plasmodium falciparum [1].
As for `CCCCCC(=O)N[C@H](C(=O)N[C@@H](CCCC)C(=O)N[C@@H](CC(C)C)C(=O)[C@@]1(C)CO1)C(C)C`, the IC50 turned out to be 0.134 µM in the data set on HepG2 and 0.00411 µM with Plasmodium falciparum [1]. The same compound yielded an inhibition at 0.05 µM in data set [8] of 89%. Further, the inhibition in the data set on Plasmodium falciparum [2] was 10 to 47%; with Plasmodium falciparum [3] it was 40 to 60%. Besides, the Ki in [9] is 3.74 µM.
Turning to `CCCCCC(=O)N[C@@H](Cc1ccc(NC(=O)OC(C)(C)C)cc1)C(=O)N[C@@H](CCCC)C(=O)N[C@@H](CC(C)C)C(=O)[C@@]1(C)CO1`, the IC50 with HepG2 came out at 0.0802 µM; in the data set on Plasmodium falciparum [1] it was 0.00555 µM.
As for `CCCCCC(=O)N[C@@H](Cc1c[nH]c2ccccc12)C(=O)N[C@@H](Cc1c[nH]c2ccccc12)C(=O)N[C@@H](Cc1ccccc1)C(=O)[C@@]1(C)CO1`, the concentration for half-maximal inhibition (IC50) with HepG2 worked out at 0.346 µM; in the data set on Plasmodium falciparum [1], 0.00938 µM. Besides, the inhibition in the data set on Plasmodium falciparum [2] fell in the range of 10 to 47%; with Plasmodium falciparum [3] it was 40 to 60%.
On to `CCCCCC(=O)N[C@@H](Cc1ccccc1)C(=O)N[C@@H](CCCC)C(=O)N[C@@H](CC(C)C)C(=O)[C@@]1(C)CO1`, for which the IC50 is 0.0227 µM in the data set on HepG2 and 0.00404 µM with Plasmodium falciparum [1].
For the compound `CCCCCC(=O)N[C@@H](Cc1ccncc1)C(=O)N[C@@H](CCCC)C(=O)N[C@@H](CC(C)C)C(=O)[C@@]1(C)CO1`, the values for the half-inhibitory concentration (IC50) with HepG2 and in the data set with Plasmodium falciparum [1] were less than 0.000283 µM and 0.00328 µM, respectively.
As to `CCCCCC(=O)N[C@@H](Cc1ccc(N)cc1)C(=O)N[C@@H](CCCC)C(=O)N[C@@H](CC(C)C)C(=O)[C@@]1(C)CO1`, the IC50 in the data set with HepG2 worked out at 0.00632 µM; in the data set with Plasmodium falciparum [1] it was 0.00599 µM.
